Measured values from ChEMBL document CHEMBL3774321, “Systematic diversification of benzylidene heterocycles yields novel inhibitor scaffolds selective for Dyrk1A, Clk1 and CK2” (Eur J Med Chem, 2016).
Active and inactive are the calls of the source. No cut-off for these calls is given here.

Experiments:
[1] = target: T1, Myosin light chain kinase 2, skeletal/cardiac muscle (Homo sapiens, UniProt Q9H1R3); experiment: Inhibition of full length recombinant human N-terminal GST-tagged MLCK expressed in baculovirus expression system by lantha screen kinase binding assay
Procedure, shortened: (§1)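 Binding-displacement format: the compound competes with an Alexa Fluor-conjugated tracer for binding to the kinase ATP site, rather than a peptide phosphorylation read-out.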

[2] = target: Myosin light chain kinase, smooth muscle (Homo sapiens) (UniProt Q15746); experiment: Inhibition of recombinant human GST-tagged MYLK expressed in baculovirus expression system at 1 uM by lantha screen kinase binding assay relative to control; procedure, shortened: as §1
[3] = target: T1, Myosin light chain kinase 2, skeletal/cardiac muscle; experiment: Inhibition of full length recombinant human N-terminal GST-tagged skeletal MYLK2 expressed in baculovirus expression system at 1 uM by lantha screen kinase binding assay relative to control; procedure, shortened: as §1
[4] = target: MAP kinase-interacting serine/threonine-protein kinase 2 (Homo sapiens) (UniProt Q9HBH9); experiment: Inhibition of full length recombinant human N-terminal GST-tagged MKNK2 expressed in insect cells at 1 uM by lantha screen kinase binding assay relative to control; procedure, shortened: as §1
[5] = target: Receptor-interacting serine/threonine-protein kinase 2 (Homo sapiens) (UniProt O43353); experiment: Inhibition of recombinant human His-tagged RIPK2 expressed in baculovirus expression system at 1 uM by lantha screen kinase binding assay relative to control; procedure, shortened: as §1
[6] = target: Serine/threonine-protein kinase 26 (Homo sapiens) (UniProt Q9P289); experiment: Inhibition of full length recombinant human GST-tagged MST4 expressed in baculovirus expression system at 1 uM by lantha screen kinase binding assay relative to control
[7] = target: cAMP-dependent protein kinase catalytic subunit alpha (Homo sapiens) (UniProt P17612); experiment: Inhibition of recombinant human His-tagged PRKACA expressed in Escherichia coli at 1 uM by lantha screen kinase binding assay relative to control; procedure, shortened: as §1
[8] = target: BDNF/NT-3 growth factors receptor (Homo sapiens) (UniProt Q16620); experiment: Inhibition of recombinant human His-tagged NTRK2 expressed in baculovirus expression system at 1 uM by lantha screen kinase binding assay relative to control; procedure, shortened: as §1
[9] = target: Epidermal growth factor receptor (Homo sapiens, UniProt P00533); experiment: Inhibition of recombinant human GST-tagged EGFR expressed in baculovirus expression system at 1 uM by lantha screen kinase binding assay relative to control; procedure, shortened: as §1
[10] = target: Casein kinase I isoform delta (Homo sapiens) (UniProt P48730); experiment: Inhibition of full length recombinant human GST-tagged CSNK1D expressed in baculovirus expression system at 1 uM by lantha screen kinase binding assay relative to control
[11] = target: Casein kinase I isoform gamma-2 (Homo sapiens) (UniProt P78368); experiment: Inhibition of full length recombinant human His-tagged CSNK1G2 expressed in baculovirus expression system at 1 uM by lantha screen kinase binding assay relative to control
[12] = target: Serine/threonine-protein kinase 17A (Homo sapiens, UniProt Q9UEE5); experiment: Inhibition of STK17A (unknown origin)
[13] = target: T2, Serine/threonine-protein kinase pim-1 (Homo sapiens, UniProt P11309); experiment: Inhibition of PIM1 (unknown origin) at 1 uM relative to control
Procedure, shortened: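 Single-point screen at 1 μM compound. Percent inhibition is the mean of two separate measurements, each run in duplicate.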

[14] = target: T2, Serine/threonine-protein kinase pim-1; experiment: Inhibition of PIM1 (unknown origin)
Procedure, shortened: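 Calculated from means of duplicates differing by less than 7%.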

[15] = target: T3, Cyclin-dependent kinase 5/CDK5 activator 1 (Homo sapiens) (UniProt Q00535+Q15078); experiment: Inhibition of full length recombinant human GST-tagged, His-tagged CDK5/p25 expressed in baculovirus expression system at 1 uM by lantha screen kinase binding assay
[16] = target: Dual specificity tyrosine-phosphorylation-regulated kinase 4 (Homo sapiens) (UniProt Q9NR20); experiment: Inhibition of full length recombinant human GST-tagged DYRK4 expressed in baculovirus expression system at 1 uM by lantha screen kinase binding assay relative to control
[17] = target: Glycogen synthase kinase-3 beta (Homo sapiens) (UniProt P49841); experiment: Inhibition of full length recombinant human His-tagged GSK3beta expressed in baculovirus expression system at 1 uM by lantha screen kinase binding assay relative to control; procedure, shortened: as §1
[18] = target: Mitogen-activated protein kinase 14 (Homo sapiens) (UniProt Q16539); experiment: Inhibition of full length recombinant human GST-tagged MAPK14 expressed in Escherichia coli at 1 uM by lantha screen kinase binding assay relative to control
[19] = target: T1, Myosin light chain kinase 2, skeletal/cardiac muscle; experiment: Inhibition of full length recombinant human N-terminal GST-tagged MLCK expressed in baculovirus expression system at 5 uM by lantha screen kinase binding assay relative to control; procedure, shortened: as §1
[20] = target: Mitogen-activated protein kinase kinase kinase 9 (Homo sapiens) (UniProt P80192); experiment: Inhibition of recombinant human GST-tagged MAP3K9 expressed in baculovirus expression system at 5 uM by lantha screen kinase binding assay relative to control; procedure, shortened: as §1
[21] = target: cAMP-dependent protein kinase catalytic subunit alpha (Homo sapiens) (UniProt P17612); experiment: Inhibition of recombinant human His-tagged PRKACA expressed in Escherichia coli at 5 uM by lantha screen kinase binding assay relative to control; procedure, shortened: as §1
[22] = target: Serine/threonine-protein kinase D2 (Homo sapiens) (UniProt Q9BZL6); experiment: Inhibition of full length recombinant human GST-tagged PRKD2 expressed in baculovirus expression system at 5 uM by lantha screen kinase binding assay relative to control
[23] = target: Tyrosine-protein kinase ABL1 (Homo sapiens) (UniProt P00519); experiment: Inhibition of recombinant human His-tagged ABL1 expressed in baculovirus expression system at 5 uM by lantha screen kinase binding assay relative to control; procedure, shortened: as §1
[24] = target: Casein kinase I isoform gamma-3 (Homo sapiens) (UniProt Q9Y6M4); experiment: Inhibition of full length recombinant human GST-tagged CSNK1G3 expressed in baculovirus expression system at 5 uM by lantha screen kinase binding assay relative to control
[25] = target: Dual specificity protein kinase CLK2 (Homo sapiens) (UniProt P49760); experiment: Inhibition of recombinant human GST-tagged CLK2 expressed in baculovirus expression system at 5 uM by lantha screen kinase binding assay relative to control; procedure, shortened: as §1
[26] = target: Dual specificity protein kinase CLK3 (Homo sapiens, UniProt P49761); experiment: Inhibition of recombinant human GST-tagged CLK3 expressed in baculovirus expression system at 5 uM by lantha screen kinase binding assay relative to control; procedure, shortened: as §1
[27] = target: T3, Cyclin-dependent kinase 5/CDK5 activator 1 (Homo sapiens); experiment: Inhibition of full length recombinant human GST-tagged, His-tagged CDK5/p25 expressed in baculovirus expression system at 5 uM by lantha screen kinase binding assay
[28] = target: Dual specificity tyrosine-phosphorylation-regulated kinase 3 (Homo sapiens) (UniProt O43781); experiment: Inhibition of full length recombinant human GST-tagged DYRK3 expressed in baculovirus expression system at 5 uM by lantha screen kinase binding assay relative to control
[29] = target: Mitogen-activated protein kinase 14 (Homo sapiens) (UniProt Q16539); experiment: Inhibition of full length recombinant human GST-tagged MAPK14 expressed in Escherichia coli at 5 uM by lantha screen kinase binding assay relative to control
[30] = target: Serine/threonine-protein kinase pim-2 (Homo sapiens) (UniProt Q9P1W9); experiment: Inhibition of full length recombinant human GST-tagged PIM2 expressed in baculovirus expression system at 5 uM by lantha screen kinase binding assay relative to control
[31] = target: Calcium/calmodulin-dependent protein kinase type II subunit alpha (Homo sapiens) (UniProt Q9UQM7); experiment: Inhibition of full length recombinant human His-tagged CAMK2A expressed in baculovirus expression system at 5 uM by lantha screen kinase binding assay relative to control
Sequence of Calcium/calmodulin-dependent protein kinase type II subunit alpha (Homo sapiens) (Q9UQM7 whole entry): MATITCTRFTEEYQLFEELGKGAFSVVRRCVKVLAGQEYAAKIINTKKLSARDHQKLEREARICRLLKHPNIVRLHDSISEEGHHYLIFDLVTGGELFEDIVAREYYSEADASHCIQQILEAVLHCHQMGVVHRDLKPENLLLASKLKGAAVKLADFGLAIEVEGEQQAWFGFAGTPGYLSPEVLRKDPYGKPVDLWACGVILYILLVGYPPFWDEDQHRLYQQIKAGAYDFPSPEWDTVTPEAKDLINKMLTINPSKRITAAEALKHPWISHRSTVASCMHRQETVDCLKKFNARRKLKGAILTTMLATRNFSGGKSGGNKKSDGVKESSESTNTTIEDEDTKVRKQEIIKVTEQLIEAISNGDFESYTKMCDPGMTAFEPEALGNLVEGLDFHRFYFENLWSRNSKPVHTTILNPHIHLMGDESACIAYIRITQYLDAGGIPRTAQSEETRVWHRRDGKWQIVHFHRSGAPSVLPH

T1 sequence (Q9H1R3 whole entry): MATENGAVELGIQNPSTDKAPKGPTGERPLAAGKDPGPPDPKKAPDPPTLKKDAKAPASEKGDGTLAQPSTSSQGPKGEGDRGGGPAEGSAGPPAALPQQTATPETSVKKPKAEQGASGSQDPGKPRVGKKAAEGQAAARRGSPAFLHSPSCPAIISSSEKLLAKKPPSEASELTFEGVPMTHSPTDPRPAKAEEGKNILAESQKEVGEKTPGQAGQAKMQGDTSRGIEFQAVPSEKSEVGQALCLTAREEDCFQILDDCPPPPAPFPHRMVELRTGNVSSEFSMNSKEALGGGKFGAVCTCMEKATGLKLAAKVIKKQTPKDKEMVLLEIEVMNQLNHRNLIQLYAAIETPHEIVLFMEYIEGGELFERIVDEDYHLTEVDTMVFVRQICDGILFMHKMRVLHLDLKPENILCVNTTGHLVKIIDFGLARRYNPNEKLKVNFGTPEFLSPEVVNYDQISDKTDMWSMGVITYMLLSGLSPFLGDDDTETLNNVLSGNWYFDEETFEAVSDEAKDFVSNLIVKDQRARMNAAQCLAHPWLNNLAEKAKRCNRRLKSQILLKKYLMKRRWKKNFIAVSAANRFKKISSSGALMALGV
T3 sequence (Q00535 whole entry): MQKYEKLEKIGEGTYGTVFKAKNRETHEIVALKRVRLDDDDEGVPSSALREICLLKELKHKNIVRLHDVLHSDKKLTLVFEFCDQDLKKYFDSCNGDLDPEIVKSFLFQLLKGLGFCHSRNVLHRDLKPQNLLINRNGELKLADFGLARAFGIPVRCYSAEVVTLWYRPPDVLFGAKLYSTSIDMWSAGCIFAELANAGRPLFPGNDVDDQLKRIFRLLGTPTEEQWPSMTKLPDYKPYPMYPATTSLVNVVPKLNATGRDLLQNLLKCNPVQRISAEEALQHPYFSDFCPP
T3 sequence (Q15078 99-307 partner limits assumed): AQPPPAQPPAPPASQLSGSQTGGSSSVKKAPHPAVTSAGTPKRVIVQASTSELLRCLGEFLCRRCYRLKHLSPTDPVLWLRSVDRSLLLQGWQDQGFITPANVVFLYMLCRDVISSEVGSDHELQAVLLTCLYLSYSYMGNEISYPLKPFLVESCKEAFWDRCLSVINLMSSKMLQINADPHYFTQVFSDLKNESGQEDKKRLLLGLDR
Sequence of Mitogen-activated protein kinase 14 (Homo sapiens) (Q16539 whole entry): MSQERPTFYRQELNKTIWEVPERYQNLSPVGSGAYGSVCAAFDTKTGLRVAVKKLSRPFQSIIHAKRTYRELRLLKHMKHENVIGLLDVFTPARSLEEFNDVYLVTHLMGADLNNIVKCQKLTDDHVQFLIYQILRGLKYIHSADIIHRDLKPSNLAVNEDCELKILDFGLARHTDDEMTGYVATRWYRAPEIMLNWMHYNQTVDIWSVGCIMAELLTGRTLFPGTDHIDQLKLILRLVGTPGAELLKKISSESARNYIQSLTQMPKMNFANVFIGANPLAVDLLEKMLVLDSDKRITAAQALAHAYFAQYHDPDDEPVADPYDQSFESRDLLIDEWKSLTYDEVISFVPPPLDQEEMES
Sequence of Casein kinase I isoform gamma-3 (Homo sapiens) (Q9Y6M4 whole entry, looked up, canonical isoform): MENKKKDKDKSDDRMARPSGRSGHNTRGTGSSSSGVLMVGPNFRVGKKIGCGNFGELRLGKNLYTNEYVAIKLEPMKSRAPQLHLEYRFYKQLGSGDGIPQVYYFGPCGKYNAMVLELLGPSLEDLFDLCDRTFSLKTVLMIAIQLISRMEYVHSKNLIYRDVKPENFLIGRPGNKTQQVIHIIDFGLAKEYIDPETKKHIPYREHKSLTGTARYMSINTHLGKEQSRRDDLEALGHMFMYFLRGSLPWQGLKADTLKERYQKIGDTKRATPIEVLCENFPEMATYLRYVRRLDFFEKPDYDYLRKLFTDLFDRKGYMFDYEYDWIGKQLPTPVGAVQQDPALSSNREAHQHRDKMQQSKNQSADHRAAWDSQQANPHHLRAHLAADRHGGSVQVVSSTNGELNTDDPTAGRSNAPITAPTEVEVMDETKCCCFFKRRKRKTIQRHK
Sequence of Casein kinase I isoform gamma-2 (Homo sapiens) (P78368 whole entry, looked up, canonical isoform): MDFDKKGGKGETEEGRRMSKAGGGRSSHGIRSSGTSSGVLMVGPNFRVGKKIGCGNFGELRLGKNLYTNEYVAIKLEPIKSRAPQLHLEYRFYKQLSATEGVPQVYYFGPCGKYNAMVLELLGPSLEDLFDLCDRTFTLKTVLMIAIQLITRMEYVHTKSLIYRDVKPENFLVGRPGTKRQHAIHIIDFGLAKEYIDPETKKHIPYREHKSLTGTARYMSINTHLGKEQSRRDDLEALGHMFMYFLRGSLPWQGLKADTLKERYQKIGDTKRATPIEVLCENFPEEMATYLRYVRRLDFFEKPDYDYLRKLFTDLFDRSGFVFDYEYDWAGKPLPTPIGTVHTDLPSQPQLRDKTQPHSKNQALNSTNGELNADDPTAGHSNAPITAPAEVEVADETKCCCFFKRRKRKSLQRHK
Sequence of Epidermal growth factor receptor (P00533 whole entry, canonical isoform): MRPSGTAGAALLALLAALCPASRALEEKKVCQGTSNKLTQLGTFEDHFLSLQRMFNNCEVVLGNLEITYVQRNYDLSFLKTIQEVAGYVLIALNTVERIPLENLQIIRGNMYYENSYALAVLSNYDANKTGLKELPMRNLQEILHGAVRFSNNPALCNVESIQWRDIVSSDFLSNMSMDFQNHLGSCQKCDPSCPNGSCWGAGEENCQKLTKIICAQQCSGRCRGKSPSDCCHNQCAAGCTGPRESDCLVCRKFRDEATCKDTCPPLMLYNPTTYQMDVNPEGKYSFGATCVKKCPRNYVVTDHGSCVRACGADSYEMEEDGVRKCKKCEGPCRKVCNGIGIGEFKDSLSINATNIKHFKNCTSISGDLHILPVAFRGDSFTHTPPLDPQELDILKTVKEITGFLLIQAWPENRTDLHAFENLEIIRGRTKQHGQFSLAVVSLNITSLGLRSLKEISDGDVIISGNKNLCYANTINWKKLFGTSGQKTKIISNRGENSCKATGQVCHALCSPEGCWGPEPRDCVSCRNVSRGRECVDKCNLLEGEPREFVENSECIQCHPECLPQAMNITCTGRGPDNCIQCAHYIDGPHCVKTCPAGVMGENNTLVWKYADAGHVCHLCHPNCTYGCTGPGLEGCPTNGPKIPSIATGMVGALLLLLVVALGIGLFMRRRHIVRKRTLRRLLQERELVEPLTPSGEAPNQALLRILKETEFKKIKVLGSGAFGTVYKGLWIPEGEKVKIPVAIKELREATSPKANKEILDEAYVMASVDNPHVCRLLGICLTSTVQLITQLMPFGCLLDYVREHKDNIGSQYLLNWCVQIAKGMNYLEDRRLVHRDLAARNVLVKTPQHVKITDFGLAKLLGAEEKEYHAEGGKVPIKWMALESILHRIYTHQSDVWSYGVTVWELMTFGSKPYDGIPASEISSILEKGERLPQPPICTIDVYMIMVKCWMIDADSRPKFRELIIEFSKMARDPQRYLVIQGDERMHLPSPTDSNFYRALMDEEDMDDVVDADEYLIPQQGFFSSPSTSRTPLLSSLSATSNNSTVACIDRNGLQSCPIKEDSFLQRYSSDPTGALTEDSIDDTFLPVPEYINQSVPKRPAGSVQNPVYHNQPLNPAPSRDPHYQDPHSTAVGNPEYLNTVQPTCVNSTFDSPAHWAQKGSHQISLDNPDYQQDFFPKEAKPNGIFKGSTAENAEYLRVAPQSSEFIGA
Sequence of Serine/threonine-protein kinase pim-2 (Homo sapiens) (Q9P1W9 whole entry, looked up): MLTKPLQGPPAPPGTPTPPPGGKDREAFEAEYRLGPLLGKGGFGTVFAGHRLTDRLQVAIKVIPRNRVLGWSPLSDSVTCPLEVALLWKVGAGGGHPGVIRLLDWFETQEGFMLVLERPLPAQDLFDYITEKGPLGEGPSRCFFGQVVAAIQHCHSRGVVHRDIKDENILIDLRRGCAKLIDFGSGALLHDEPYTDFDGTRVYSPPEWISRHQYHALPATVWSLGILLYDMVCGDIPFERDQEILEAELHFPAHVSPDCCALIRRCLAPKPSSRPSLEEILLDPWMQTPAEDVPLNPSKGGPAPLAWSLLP
Sequence of Dual specificity tyrosine-phosphorylation-regulated kinase 4 (Homo sapiens) (Q9NR20 whole entry): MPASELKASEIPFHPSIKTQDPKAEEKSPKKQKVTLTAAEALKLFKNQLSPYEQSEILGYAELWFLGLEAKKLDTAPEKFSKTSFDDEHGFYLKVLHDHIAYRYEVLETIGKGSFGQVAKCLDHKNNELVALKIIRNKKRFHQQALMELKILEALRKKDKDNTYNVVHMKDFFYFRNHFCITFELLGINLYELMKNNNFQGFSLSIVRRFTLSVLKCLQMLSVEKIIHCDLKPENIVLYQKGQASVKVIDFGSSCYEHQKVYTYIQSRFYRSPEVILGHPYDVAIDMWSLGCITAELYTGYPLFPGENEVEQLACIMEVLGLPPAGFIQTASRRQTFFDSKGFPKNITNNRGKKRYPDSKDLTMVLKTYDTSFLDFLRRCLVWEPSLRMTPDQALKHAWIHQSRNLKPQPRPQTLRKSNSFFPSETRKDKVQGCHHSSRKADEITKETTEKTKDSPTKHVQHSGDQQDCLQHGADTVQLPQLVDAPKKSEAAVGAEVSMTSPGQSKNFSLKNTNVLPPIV

O=C1NC(=S)S/C1=C\c1ccc2ncccc2c1
IC50 [1]: 157 nM
inhibition [2]: 48%
inhibition [3]: 35%
inhibition [4]: 34%
inhibition [5]: 83%
inhibition [6]: inactive
inhibition [7]: inactive
inhibition [8]: 3%
inhibition [9]: inactive
inhibition [10]: 11%
inhibition [11]: 43%
IC50 [12]: 12.8 nM
inhibition [13]: 89%
IC50 [14]: 103 nM
inhibition [15]: inactive
inhibition [16]: 39%
inhibition [17]: 10%
inhibition [18]: 6%

O=C1NC(=S)S/C1=C\c1ccc2ncsc2c1
inhibition [19]: 12%
inhibition [20]: inactive
inhibition [21]: inactive
inhibition [22]: inactive
inhibition [23]: 6%
inhibition [24]: inactive
inhibition [25]: 65%
inhibition [26]: 44%
inhibition [27]: inactive
inhibition [28]: 7%
inhibition [29]: inactive
inhibition [30]: inactive
inhibition [31]: inactive
